Activity calls are given as the source filed them. The calls are words filed in the database; no cut-off is given here.
Tests used:
Oryctolagus cuniculus [1] = test: Cardioprotective effect in New Zealand white rabbit assessed as reduction of infract size at 1.3 mg/kg, iv administered before 30 mins of ischemia and 3 hrs of reperfusion in presence of mitoKATP blocker 5-hydroxydecanoic acid relative to control; type: functional; parameters: scale not given: the % may be the effect or the level left
Method in brief: (§1)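 Anesthetized (pentobarbital 30 mg/kg iv), ventilated male rabbits; regional myocardial ischemia 30 min, reperfusion 3 h. Total 1.3 mg/kg split into two iv boluses in 0.2 ml DMSO + 0.8 ml saline, 40 min and 1 min before ischemia; controls got vehicle. Microspheres delineated risk zone; 3 mm slices stained with 1% TTC, 20 min, 37 C; infarct/risk volume ratio (%). n = 5-10 per group.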

Oryctolagus cuniculus [2] = test: Decrease in MDA level in New Zealand white rabbit at 1.3 mg/kg, iv after 20 mins of reperfusion relative to control; type: functional, organism-based; parameters: dose 1.3 mg/kg
Method in brief: (§2)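 Rabbit plasma sampled at baseline, 20 min ischemia, and 1 and 20 min reperfusion after 1.3 mg/kg iv (two boluses). MDA by N-methyl-2-phenyl-indole colorimetric kit: 0.2 ml plasma plus reagent and HCl, 45 C for 60 min, centrifuged, A586; MDA standard curve (2-20 lmol/ml); triplicate; mean ± SEM.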

Oryctolagus cuniculus [3] = test: Cardioprotective effect in New Zealand white rabbit assessed as reduction of infract size at 1.3 mg/kg, iv administered before 30 mins of ischemia and 3 hrs of reperfusion relative to control; type: functional; parameters: scale not given: the % may be the effect or the level left; method in brief: as §1
Oryctolagus cuniculus [4] = test: Cardioprotective effect in New Zealand white rabbit assessed as reduction of infract size at 1.3 mg/kg, iv administered before 30 of mins ischemia and 3 hrs of reperfusion in presence of adenosine receptor blocker 8-(p-sulfonyl) theophylline relative to control; type: functional; parameters: scale not given: the % may be the effect or the level left; method in brief: as §1
Oryctolagus cuniculus [5] = test: Increase in circulating cGMP level in New Zealand white rabbit at 1.3 mg/kg, iv after 20 mins of ischemia by enzyme immunoassay relative to control; type: functional, organism-based; parameters: dose 1.3 mg/kg
Method in brief: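 Plasma from rabbits dosed 1.3 mg/kg iv (40 and 1 min pre-ischemia) drawn at 20 min of sustained ischemia. cGMP by competitive enzyme immunoassay: alkaline phosphatase-cGMP conjugate plus polyclonal antibody, 2 h at 25 C shaking, p-nitrophenyl phosphate 1 h, read 450 nm corrected at 550 nm; concentration from standard curve.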

Oryctolagus cuniculus [6] = test: Increase in MDA level in New Zealand white rabbit at 1.3 mg/kg, iv after 20 mins of ischemia relative to control; type: functional, organism-based; parameters: dose 1.3 mg/kg; method in brief: as §2

| Structure (SMILES) | Activity (Oryctolagus cuniculus [1]) [%] | Activity (Oryctolagus cuniculus [2]) | Activity (Oryctolagus cuniculus [3]) [%] | Activity (Oryctolagus cuniculus [4]) [%] | Activity (Oryctolagus cuniculus [5]) | Activity (Oryctolagus cuniculus [6]) |
| --- | --- | --- | --- | --- | --- | --- |
| O=[N+]([O-])OCCCCCCn1cnc2c(N3CCCCC3)ncnc21 | 21.9 | Active | 19.8 | 28.03 | – | – |
| O=[N+]([O-])OCCCCCCCCCCCn1cnc2c(N3CCCCC3)ncnc21 | – | Active | – | – | Active | – |
| O=C(NCCO[N+](=O)[O-])c1cc2ccccc2[nH]1 | 40.12 | Active | 20.5 | – | Active | Active |
| O=C(NCCO[N+](=O)[O-])c1ccc2ccccc2n1 | – | Active | 22.4 | – | Active | Active |

From ChEMBL document CHEMBL1144733, “Design and synthesis of nitrate esters of aromatic heterocyclic compounds as pharmacological preconditioning agents” (2008)
